Screening data as filed in PubChem.
rCAG RNA binder: r(CAG) repeat RNA binding; hit rate 1.3% among 370,000; inhibition, % at 3 µM; AID 651821; TO-PRO-1 dye displacement fluorescence;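 active means inhibition above the plate cutoff, the mean of all test compounds on that plate plus 3 SD, cut at about 35% in these data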;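 further: 0% = DMSO alone and 100% = 100 µM mitoxantrone as full dye displacement; higher means more dye released from RNA so lower well fluorescence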
TCR CD3 inh: human TCR-CD3 binding inhibition. hit rate 0.37% among 360,000. inhibition, % at 9.4 µM. TAMRA-labeled TCR probe fluorescence, biochemical. AID 651800; in the data active means inhibition above about 19%;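 further: recombinant mutant TCR 2C K166C tagged with TAMRA read by polarization; 0% = receptor in buffer alone and 100% = receptor with positive control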
mABHD4 FP: inhibitors of mouse ABHD4. Q8VD66. purified mABHD4, FP-Rh probe fluorescence polarization. inhibition, % at 8.92 µM. hit rate 0.54% among 370,000. AID 720543;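 active means inhibition exceeding the mean over every tested compound plus 3 SD, cut at about 30% in these data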;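 further: 0% = plate median of compound wells and 100% = S159A mutant with DMSO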
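Material: mouse ABHD4 enzyme, wild type; Benchmarks: S159A mutant high control, sample median low control; Buffer or medium: HEPES pH 7.0, NaCl, Pluronic buffer; Signal: fluorescence polarization; Read-out: percent inhibition of probe binding, normalized to plate controls; Timing: pre-incubation 45 min, probe exposure 60 min, at 25 °C; Dosing: 8.92 µM, single dose.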
PRMT1 inh: inhibitors of human PRMT1; recombinant PRMT1, activity-based probe fluorescence polarization; inhibition, % at 2.79 µM; hit rate 1.3% among 370,000; AID 652257;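 active means inhibition above about 21% made by adding two undisclosed values, limit read from the data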
SIAE inh: human SIAE inhibition, primary screen | inhibition, % at 9.66 µM | Q9HAT2 | AID 1053197 | SIAE FP-Rh probe binding, fluorescence polarization | hit rate 0.69% among 370,000;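 active means inhibition above a cutoff: mean of compounds within the control limits plus 3 SD of those, cut at about 17% in these data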;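 further: 0% = plate median of compound wells and 100% = probe without SIAE protein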
Target sequence (Q9HAT2 whole entry, looked up): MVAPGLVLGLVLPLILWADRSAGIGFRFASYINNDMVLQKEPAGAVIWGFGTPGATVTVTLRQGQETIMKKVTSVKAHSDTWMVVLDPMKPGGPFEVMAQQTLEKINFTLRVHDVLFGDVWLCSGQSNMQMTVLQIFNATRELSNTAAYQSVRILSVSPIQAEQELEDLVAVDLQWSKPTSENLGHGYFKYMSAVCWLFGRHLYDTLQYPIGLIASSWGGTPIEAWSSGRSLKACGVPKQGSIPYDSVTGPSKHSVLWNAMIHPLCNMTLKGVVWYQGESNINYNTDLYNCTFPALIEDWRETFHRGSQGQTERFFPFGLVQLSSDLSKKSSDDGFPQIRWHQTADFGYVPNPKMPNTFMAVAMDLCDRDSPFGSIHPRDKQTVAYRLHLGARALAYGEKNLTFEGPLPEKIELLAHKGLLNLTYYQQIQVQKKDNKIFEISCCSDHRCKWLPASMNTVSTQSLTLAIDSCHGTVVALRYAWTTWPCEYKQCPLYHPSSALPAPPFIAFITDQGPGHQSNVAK
Numbers without * were called inactive; · = not tested or not shown; ! = not confirmed by another sample. Hits are enriched below; roughly 3.3% of the tested compounds scored in any of these assays.

SMILES	rCAG RNA binder	TCR CD3 inh	mABHD4 FP	PRMT1 inh	SIAE inh
COc1ccc(-c2c(-c3cc(OC)cc(OC)c3)sc3ccc(OC)cc23)cc1	9	15	-11	2	-5
Cc1cccc(-c2cccc3c4c([nH]c23)[C@@H]2C[C@H](N(C)C(=O)Nc3ccccc3C)[C@H]([C@H](C)O)C(=O)N2CC4)c1	15	·	-12	-1	3
Cc1cccc(CNC(=S)OC2CCC23CCC(c2ccccc2)CC3)c1 (stereo unspecified)	6	·	-17	5	-5
CCC1Oc2ccc(C)cc2N(CC(=O)NC2CCCCC2)C1=O (stereo unspecified)	-7	4	-4	0	4
COCCN=C1Sc2ccccc2[C@@H]2C[C@H]3[C@H](CON3C)CN12	0	8	7	24*	7
COC(=O)[C@]12C[C@H](CC(=O)NCCc3ccccc3OC)C(=O)N(Cc3ccco3)C1=C[C@H](C(C)(C)C)O[C@@H]2C	0	·	0	0	-2
CCOC(=O)N1CCN(S(=O)(=O)c2ccc(C(=O)NNc3nc4c(C)cccc4s3)cc2)CC1	76*	5	23	9	11
O=S(=O)(c1ccc(N=C2NN=C(c3cc(F)ccc3F)CS2)cc1)N1CCOCC1	21	5	-36	55*	-23
O=c1oc2cc([N+](=O)[O-])ccc2nc1/C=C(\O)c1cccc(Br)c1	11	-11	39*	15	6
O[C@H](COc1cc(F)cc(F)c1)CN1CCC(C(O)(c2ccccc2)c2ccccc2)CC1	2	·	6	-2	4
CCc1nc(N[C@@H](Cc2c[nH]c3ccccc23)C(=O)O)c2oc3ccccc3c2n1	36*	5	2	0	3
COc1ccc2c(c1)c(=O)oc1c(C)c(OC(C)C(=O)N[C@@H](Cc3c[nH]c4ccc(O)cc34)C(=O)O)ccc12 (stereo partly specified)	69*	8	16	17	-37
C[C@@H]1[C@@H](c2ccccc2)c2cc3ccccc3nc2-c2nc3ccccc3cc2[C@@H]1C(=O)N1CCCC1	6	·	1	2	-1
Oc1cc2c(cc1O)[C@@H](c1ccccc1)CNCC2	2	-1	13	23*	10
CCOC(=O)Cc1csc(NC(=O)NC2(C(F)(F)F)Oc3ccc(Cl)cc3O2)n1 (stereo unspecified)	0	9	17	3	-4
COc1ccc(C(NC(=O)/C=C/c2ccco2)c2ccc(OC)c(OC)c2)cc1 (stereo unspecified)	12	-10	-6	25*	-5
COCCCN(C(=O)CSc1nc2ccccc2c(=O)n1C)c1c(N)n(Cc2ccccc2)c(=O)[nH]c1=O	2	1	9	23*	7
CCC(C(=O)N1CCN(S(C)(=O)=O)CC1)c1ccccc1 (stereo unspecified)	-5	-7	-2	1	-6
O=C(Nc1ccccc1)Nc1nc(-c2ccc(Cl)cc2)cs1	17	-4	0	-2	2
Cc1ccc(N2C(=O)c3ccccc3C2C(=O)c2ccc(O)cc2O)cc1 (stereo unspecified)	20	7	-2	24*	4
CSCCC(=O)N1C(C)CCCC1C(=O)O (stereo unspecified)	1	-4	3	0	1
COc1ccc2[nH]c(C(=O)N/N=C/c3ccc(O)cc3O)cc2c1	16	7	18	-2	25*
Cc1ccc(CC(=O)NNC(=O)c2ccncc2)cc1C	0	-9	0	24*	0
c1ccc2cc(Cn3ccc4ccc(-c5ccc6cc[nH]c6c5)cc43)ccc2c1	30	·	25	7	7
O=C(CN1C(=O)CCSc2ccccc21)Nc1ccc(F)cc1F	1	·	2	1	3
SMILES	rCAG RNA binder	TCR CD3 inh	mABHD4 FP	PRMT1 inh	SIAE inh
CCn1c(SCC(=O)c2ccc(O)c(O)c2)nnc1-c1ccc(C)cc1	21	2	32*	8	11
CCOC(=O)C1(C(=O)OCC)Cc2c([nH]c3ccccc23)[C@]2(N1)C(=O)N(C)c1ccc(Br)cc12	3	·	-19	-6	-14
CN1C[C@H](C(=O)N[C@]2(C)O[C@@]3(O)[C@@H]4CCCN4C(=O)[C@H](Cc4ccccc4)N3C2=O)CC2c3cccc4[nH]cc(c34)C[C@H]21 (stereo partly specified)	4	5	5	11	21*!
COC(=O)[C@]12C[C@H](CC(=O)NCCC(C)C)C(=O)N(Cc3ccc4c(c3)OCO4)C1=C[C@H](C(C)C)O[C@@H]2C1CC1	1	·	-3	-2	4
O=c1ccc(N=Nc2ccccc2)ccc1O	6	4	17	3	13
Cc1ccc(S(=O)(=O)N(CC(=O)NCC2CCCO2)Cc2ccc(F)cc2)cc1 (stereo unspecified)	-4	1	6	1	9
Cc1ccc2nc(N3C(=O)C(O)=C(C(=O)c4ccc(C)o4)C3c3ccc(O)cc3)sc2c1 (stereo unspecified)	69*	-8	-21	13	-14
O=C(O)Cc1sc(N/N=C\c2ccccc2)nc1-c1ccccc1	44*	-5	16	19	0
O=C1C(SCCO)=C(SCCO)C(=O)c2ccccc21	5	-7	25	98*	8
COc1cc(/C=C2\SC(=S)N(NC(=O)c3cccnc3)C2=O)ccc1O	-7	-88	-114	1	-113
CCc1cccc(CC)c1NC(=O)C1SC(=Nc2ccccc2C)C(c2nc3ccccc3s2)=C1N (stereo unspecified)	42*	10	-55	-1	-96
COc1ccc2c(C)cc(=O)oc2c1C	-4	-11	13	1	-1
Clc1ccc(C2=CC(c3ccco3)n3ncnc3N2)cc1 (stereo unspecified)	-86	8	-5	64*	-4
Clc1cccc(CNc2nc(-c3ccccn3)nnc2-c2ccccc2)c1	·	·	28	-3	6
CCC1(C)Cc2ccccc2/C(=C/C(=O)N2CCCCC2)N1 (stereo unspecified)	-7	4	18	22*	3
Cc1nc2c(=O)[nH]c(=S)[nH]c2[nH]c1=O	26	5	-1	24*	-15
O=C(CN1C(=O)/C(=C\c2ccco2)SC1=S)Nc1ccc(O)cc1C(=O)O	88*	-4	-21	43*	9
COc1ccc(OCC(=O)Sc2ccc(C)cc2)cc1	-4	3	-6	33*	-2
COc1ccc(NC(=O)/C(Cl)=C(/Cl)S(=O)Cc2ccc(Cl)cc2)cn1 (stereo unspecified)	-4	-1	1	32*	-3
O=C(N/N=C/c1ccco1)c1cc(-c2ccccc2)nc2ccccc12	7	10	-18	-2	1
Nc1[nH]c2ccccc2c1C(=O)NC1CC1	4	·	3	1	-2
CCn1c(SCC(=O)Nc2sc3c(c2C(N)=O)CCC(C)C3)nnc1-c1ccco1 (stereo unspecified)	27	5	5	22*	-10
